Hits are enriched below; roughly 2.7% of the tested compounds scored in any of these assays.
PAFAH1B2 FP inh – PAFAH1B2 (human) inhibition; P68402; recombinant PAFAH1B2, FP-rhodamine activity probe, fluorescence polarization; inhibition, % at 3.39 µM; 340,000 compounds, 1.2% hits;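 active = inhibition above the mean of all tested compounds plus 3 SD, cut at about 24% in these data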;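 also: 0% = enzyme with DMSO and 100% = wells lacking PAFAH1B2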
Target sequence (P68402 whole entry, looked up): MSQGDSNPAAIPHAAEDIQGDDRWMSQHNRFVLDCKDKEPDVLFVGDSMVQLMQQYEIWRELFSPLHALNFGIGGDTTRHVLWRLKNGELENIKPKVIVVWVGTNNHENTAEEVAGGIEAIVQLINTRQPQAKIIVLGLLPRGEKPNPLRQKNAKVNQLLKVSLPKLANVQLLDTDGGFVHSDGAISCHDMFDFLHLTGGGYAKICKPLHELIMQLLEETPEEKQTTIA
ARFGAP1 inhibitor – inhibits rat ARF GTPase activating protein 1; Q62848; Arfgap1-stimulated ARF1 GTP hydrolysis, GDP FP detection; inhibition, % at 16.5 µM; 360,000 compounds, 0.26% hits; AID 651572;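 active = inhibition above a per-plate limit, mean inhibition of low control wells plus 3 SD, cut at about 25% in these data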;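 also: 0% = DMSO wells with enzyme and 100% = wells lacking Arfgap1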
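System: truncated rat Arfgap1 GAP domain / Benchmarks: high control wells lacking Arfgap1, low control full reaction with DMSO / Times: compound-enzyme preincubation 20 min, reaction 120 min, detection 60 min, 25 °C / Repeats: one replicate per compound / Also added: human ARF1(Δ1-17)-GTP substrate / Measured by: Tracer-displacement fluorescence polarization with EDTA stop, 620/688 nm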
ASAP1 GAP inh – blocks human ASAP1-stimulated Arf1 GTP hydrolysis | 360,000 compounds, 0.19% hits | GDP FP detection | inhibition, % at 16.5 µM | Q9ULH1; in the data active = inhibition above about 25%;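 also: 0% = vehicle with enzyme and substrate and 100% = no enzyme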
Target sequence (Q9ULH1 325-724 limits assumed): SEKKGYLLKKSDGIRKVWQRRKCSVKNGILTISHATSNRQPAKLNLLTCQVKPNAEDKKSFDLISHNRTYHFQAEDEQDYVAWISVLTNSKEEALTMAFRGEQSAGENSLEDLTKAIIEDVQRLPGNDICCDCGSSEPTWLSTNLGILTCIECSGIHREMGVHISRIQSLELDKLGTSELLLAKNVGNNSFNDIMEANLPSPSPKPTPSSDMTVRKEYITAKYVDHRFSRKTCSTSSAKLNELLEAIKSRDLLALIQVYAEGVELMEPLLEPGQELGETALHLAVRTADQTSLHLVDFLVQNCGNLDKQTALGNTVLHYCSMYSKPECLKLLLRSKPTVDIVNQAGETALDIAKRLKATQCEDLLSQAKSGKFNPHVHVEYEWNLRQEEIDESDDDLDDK
PAFAH1B3 FP inh – inhibitors of human PAFAH1B3; inhibition, % at 3.39 µM; AID 492972; Q15102; recombinant PAFAH1B3, FP-rhodamine probe, fluorescence polarization; 340,000 compounds, 0.28% hits;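 active = inhibition above the screen-wide average of all tested compounds plus 3 SD, cut at about 25% in these data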;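 also: 0% = enzyme with DMSO only and 100% = wells lacking PAFAH1B3 protein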
PAFAH2 FP inh – PAFAH2 (human) inhibition. Q99487. recombinant PAFAH2, FP-rhodamine activity probe, fluorescence polarization. inhibition, % at 3.39 µM. 340,000 compounds, 0.99% hits;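 active = inhibition above the mean over all tested compounds plus 3 SD, cut at about 30% in these data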;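 also: inhibitors block probe labeling of enzyme so polarization drops; 0% = enzyme with DMSO and 100% = wells lacking PAFAH2 protein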
pPAFAH inh – pPAFAH (human) enzyme inhibition; recombinant pPAFAH, FP-rhodamine probe fluorescence polarization; inhibition, % at 3.39 µM; 330,000 compounds, 1.5% hits; AID 463082;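 active = inhibition above the mean inhibition across the screen plus 3 SD, cut at about 25% in these data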;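 also: inhibitors block binding of the rhodamine activity-based probe so polarization drops; 0% = enzyme with DMSO and 100% = wells lacking pPAFAH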
The depositor's hits bear a star.

What do the screens show for `N=c1n(Cc2ccccc2)c2ccccc2n1CC(O)c1ccco1` (stereo not drawn)?
PAFAH1B2 FP inh: 38*; ARFGAP1 inhibitor: 2; ASAP1 GAP inh: 0; PAFAH1B3 FP inh: 28*; PAFAH2 FP inh: 46*; pPAFAH inh: 3

What do the screens show for `CC(Oc1ccc(Br)cc1)C(=O)Nc1ccc(S(=O)(=O)Nc2nccs2)cc1` (stereo not drawn)?
PAFAH1B2 FP inh: 28*; ARFGAP1 inhibitor: -6; ASAP1 GAP inh: 4; PAFAH1B3 FP inh: 5; PAFAH2 FP inh: 1; pPAFAH inh: 7

What do the screens show for `COc1ccc(CNc2oc(-c3cccc4ccccc34)nc2C#N)cc1`?
PAFAH1B2 FP inh: -3; ARFGAP1 inhibitor: 6; ASAP1 GAP inh: 2; PAFAH1B3 FP inh: 2; PAFAH2 FP inh: -7; pPAFAH inh: -1

What do the screens show for `CN(C)CC(=O)Nc1ccc(Oc2ccc(Cl)cc2)cc1`?
PAFAH1B2 FP inh: 4; ARFGAP1 inhibitor: 5; ASAP1 GAP inh: -9; PAFAH1B3 FP inh: 7; PAFAH2 FP inh: 6; pPAFAH inh: 26*

Results for CN(C)c1ccc(N2C(=O)CC(Nc3ccc(N4CCOCC4)cc3)C2=O)cc1 (stereo not drawn) ?
PAFAH1B2 FP inh: -1; ARFGAP1 inhibitor: 3; ASAP1 GAP inh: -4; PAFAH1B3 FP inh: -8; PAFAH2 FP inh: 6; pPAFAH inh: 7

Results for CCOc1ccc(Nc2nc(Cc3nnc(SCC(=O)O)o3)cs2)cc1 ?
PAFAH1B2 FP inh: 3; ARFGAP1 inhibitor: 4; ASAP1 GAP inh: 1; PAFAH1B3 FP inh: 12; PAFAH2 FP inh: 12; pPAFAH inh: 28*

Results for Cc1ccc(NC(=O)COC(=O)c2c(C)nn(-c3ccccc3)c2C)cc1 ?
PAFAH1B2 FP inh: -1; ARFGAP1 inhibitor: -1; ASAP1 GAP inh: 10; PAFAH1B3 FP inh: 1; PAFAH2 FP inh: 19; pPAFAH inh: 2

Results for CC(=O)N(Cc1c(C)nn(-c2ccccc2)c1Cl)c1ccc(Cl)cc1 ?
PAFAH1B2 FP inh: 19; ARFGAP1 inhibitor: -6; ASAP1 GAP inh: -16; PAFAH1B3 FP inh: 9; PAFAH2 FP inh: -4; pPAFAH inh: 4

What do the screens show for `Cc1cc(=O)[nH]c(SCc2ccc(Cl)cc2Cl)n1`?
PAFAH1B2 FP inh: 29*; ARFGAP1 inhibitor: 8; ASAP1 GAP inh: 3; PAFAH1B3 FP inh: -3; PAFAH2 FP inh: 22; pPAFAH inh: 9

Results for CC(C)C[C@H](NC(=O)c1cccs1)C(=O)N1CCC[C@H]1C(=O)NCc1ccccc1 ?
ARFGAP1 inhibitor: 13; ASAP1 GAP inh: -1

Results for COc1cc(O)cc2cc3c(c(O)c12)C(=O)CC(C)(O)O3 (stereo not drawn) ?
PAFAH1B2 FP inh: 7; ARFGAP1 inhibitor: 13; ASAP1 GAP inh: 2; PAFAH1B3 FP inh: 19; PAFAH2 FP inh: 13; pPAFAH inh: 25*

What do the screens show for `C[C@H](NC(=O)OCc1ccccc1)c1nnc([C@H](Cc2ccccc2)NC(=O)OC(C)(C)C)o1`?
PAFAH1B2 FP inh: 5; ARFGAP1 inhibitor: -9; ASAP1 GAP inh: -4; PAFAH1B3 FP inh: -2; PAFAH2 FP inh: -2; pPAFAH inh: 26*

Results for O=C(CCNS(=O)(=O)c1ccc(Cl)cc1)OCC(=O)N1CCN(C(=O)c2ccco2)CC1 ?
PAFAH1B2 FP inh: 4; ARFGAP1 inhibitor: -2; ASAP1 GAP inh: -9; PAFAH1B3 FP inh: 3; PAFAH2 FP inh: -2; pPAFAH inh: 9

How did CN(N=Cc1ccccc1O)C(=O)c1ccccc1N do in these assays?
ARFGAP1 inhibitor: -3; ASAP1 GAP inh: 10

What do the screens show for `COC(=O)C1=C(C)N(Cc2ccccc2C(F)(F)F)C(=NCc2ccc(C(F)(F)F)cc2)NC1c1ccccc1` (stereo not drawn)?
ARFGAP1 inhibitor: 12; ASAP1 GAP inh: 1

How did CC(C)Cn1c(N)c(C(=O)COC(=O)c2ccc(Br)cc2)c(=O)n(C)c1=O do in these assays?
PAFAH1B2 FP inh: 6; ARFGAP1 inhibitor: -7; ASAP1 GAP inh: 7; PAFAH1B3 FP inh: 7; PAFAH2 FP inh: -3; pPAFAH inh: 5

What do the screens show for `Cc1ccc(C(=O)c2c(C)oc3c2C(=O)C(=O)c2ccccc2-3)cc1`?
PAFAH1B2 FP inh: 4; PAFAH1B3 FP inh: 7; PAFAH2 FP inh: 13; pPAFAH inh: 26*

Results for CCOC(=O)c1ccc(S(=O)(=O)N2CCC(C(=O)NCC3CCCCC3)CC2)cc1 ?
PAFAH1B2 FP inh: 2; ARFGAP1 inhibitor: -6; ASAP1 GAP inh: 0; PAFAH1B3 FP inh: -1; PAFAH2 FP inh: 3; pPAFAH inh: -1

How did O=C(CCSc1ccc(Cl)cc1)NC1CCCC1 do in these assays?
PAFAH1B2 FP inh: 26*; ARFGAP1 inhibitor: 10; ASAP1 GAP inh: 18; PAFAH1B3 FP inh: 10; PAFAH2 FP inh: -2; pPAFAH inh: 5

What do the screens show for `C=CCn1c(=O)n(CCOC)c(=O)c2sc3ccccc3c21`?
PAFAH1B2 FP inh: 5; ARFGAP1 inhibitor: 10; ASAP1 GAP inh: 4; PAFAH1B3 FP inh: -4; PAFAH2 FP inh: 2; pPAFAH inh: 28*

How did CCOc1ccc(NC(=O)Nc2cc(C(=O)O)ccc2N2CC3CC(C2)c2cccc(=O)n2C3)cc1 (stereo not drawn) do in these assays?
PAFAH1B2 FP inh: 3; ARFGAP1 inhibitor: -3; ASAP1 GAP inh: -6; PAFAH1B3 FP inh: -4; PAFAH2 FP inh: -1; pPAFAH inh: 30*

How did Cc1cc(C)cc(CSc2ccc(S(=O)(=O)N3CCCC3)cn2)c1 do in these assays?
PAFAH1B2 FP inh: 1; ARFGAP1 inhibitor: 3; ASAP1 GAP inh: -4; PAFAH1B3 FP inh: 10; PAFAH2 FP inh: -3; pPAFAH inh: 5

What do the screens show for `Cc1nc(NC(=O)c2ccccc2)sc1-c1csc(Nc2ccc(C(=O)O)cc2)n1`?
PAFAH1B2 FP inh: 16; ARFGAP1 inhibitor: 14; ASAP1 GAP inh: 8; PAFAH1B3 FP inh: 29*; PAFAH2 FP inh: 32*

What do the screens show for `Cc1cc(N2CCNC[C@H]2C)ccc1N1CCN(Cc2ccccc2)[C@H](C)C1`?
ARFGAP1 inhibitor: -6; ASAP1 GAP inh: 0

Results for C=CCC[C@H](Cc1ccc(F)cc1)C(=O)O[C@H](CNC(=O)[C@@H](CC=C)CC(=O)N(CCO)Cc1ccccc1)c1ccccc1 ?
PAFAH1B2 FP inh: 27*; ARFGAP1 inhibitor: 18; ASAP1 GAP inh: -5; PAFAH1B3 FP inh: 5; PAFAH2 FP inh: 6; pPAFAH inh: 19

How did NC(=O)C(C1=CCCCC1)c1ccccc1 (stereo not drawn) do in these assays?
PAFAH1B2 FP inh: 8; ARFGAP1 inhibitor: 6; ASAP1 GAP inh: 6; PAFAH1B3 FP inh: -1; PAFAH2 FP inh: 13

How did COc1ccccc1C(=O)N1CCN(C(=O)[C@@H](Cc2ccccc2)NC(=O)[C@H]2O[C@@H](n3ccc(=O)[nH]c3=O)[C@H](O)[C@@H]2O)CC1 do in these assays?
ARFGAP1 inhibitor: 21; ASAP1 GAP inh: -2

What do the screens show for `O=C(CCNC(=O)c1ccco1)NCCN1C(=O)S/C(=C\c2ccc(F)cc2)C1=O`?
PAFAH1B2 FP inh: 7; ARFGAP1 inhibitor: 9; ASAP1 GAP inh: -14; PAFAH1B3 FP inh: 7; PAFAH2 FP inh: 8; pPAFAH inh: -2

Results for Cc1ccc(/C=N/Nc2ccc(C(=O)O)cc2)s1 ?
PAFAH1B2 FP inh: 2; ARFGAP1 inhibitor: -9; ASAP1 GAP inh: -7; PAFAH1B3 FP inh: -1; PAFAH2 FP inh: 19; pPAFAH inh: 26*
